An excerpt weighted towards active compounds, which were near 3.3% of everything screened.
SENP1 inh: human SENP1 catalytic domain inhibitors, primary screen, biochemical, FRET, uHTS; recombinant SENP1 catalytic domain, CyPet-SUMO1-YPet FRET cleavage; inhibition, % at 10 µM; 360,000 tested, 0.21% active;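 active means inhibition at least 30% at 10 µM, raw YFP signal under a set limit, fluorescence ratio 0.5 to 1.5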
Target sequence (Q9P0U3 419-644 limits assumed): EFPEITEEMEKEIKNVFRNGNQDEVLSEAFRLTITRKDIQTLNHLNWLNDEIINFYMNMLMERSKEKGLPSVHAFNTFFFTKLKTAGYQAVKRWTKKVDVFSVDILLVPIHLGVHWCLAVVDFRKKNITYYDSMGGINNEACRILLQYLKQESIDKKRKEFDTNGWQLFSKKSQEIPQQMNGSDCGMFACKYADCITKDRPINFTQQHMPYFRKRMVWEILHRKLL
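Compound: 10 µM single point, 0.5% DMSO; Test system: hSENP1 catalytic domain, recombinant; Timing: 50 min reaction at room temperature; Technique: FRET, CFP and YFP emission; Control set: no-enzyme wells low, DMSO-plus-enzyme wells high control.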
SENP7 block: SENP7 protease inhibitors, primary screen, biochemical, luminescence, uHTS. Sentrin-specific protease 7 (Homo sapiens), Q9BQF6. recombinant SENP7, Z-RLRGG-aminoluciferin luminescence, 40 min. inhibition, % at 5 µM. 330,000 tested, 1.5% active;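 active means inhibition above about 50% at the single test dose, limit read from the data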
SENP8 block-1: human SENP8 protease inhibitors, primary screen, biochemical, fluorescence, Nedd8 protein substrate, uHTS; AID 602440, 2012; 360,000 tested, 0.64% active; Sentrin-specific protease 8 (Homo sapiens), Q96LD8; inhibition, % at 20 µM; recombinant SENP8; in the data active means inhibition mostly above about 40%, no sharp cut-off; inactive means mostly below about 27%
NRP1-CendR mod: modulators of CendR peptide binding to NRP-1, primary screen, biochemical, fluorescence polarization, uHTS; Neuropilin-1 (Homo sapiens), O14786; FAM-RPARPAR peptide binding to NRP-1; inhibition, % at 25 µM; 360,000 tested, 0.85% active; AID 602438, 2012;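 active means inhibition or corrected inhibition above about 18%, plus a signal ratio from 0.5 to 1.5, limit read from the data, passing the limit was not always enough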
SENP8 block-2: SENP8 protease inhibitors, primary screen, biochemical, luminescence | inhibition, % at 10 µM | purified SENP8, Z-RLRGG-aminoluciferin cleavage | 330,000 tested, 1.2% active; in the data active means inhibition above about 50%
SENP6 block: SENP6 protease inhibitors, primary screen, biochemical, luminescence, uHTS; inhibition, % at 10 µM; AID 2599, 2010; Sentrin-specific protease 6 (Homo sapiens), Q9GZR1; 330,000 tested, 1.8% active; Recombinant SENP6 catalytic domain, aminoluciferin luminescence;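 active means inhibition above about 50% at the single tested dose, limit read from the data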
SENP8 conf: SENP8 protease inhibitors, retest, confirmation, biochemical, luminescence, single concentration; Recombinant SENP8, Z-RLRGG-aminoluciferin luminescence, 60 min; AID 488912, 2010; shares compounds with SENP7 block; 6,200 tested, 40% active; inhibition, % at 12.5 µM;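 active means mean inhibition across replicates above about 50%, limit read from the data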
SENP6 confirm: SENP6 protease inhibitors, confirmation, biochemical, luminescence, single concentration; recombinant SENP6, Z-RLRGG-aminoluciferin luminescence; 6,200 tested, 58% active; shares compounds with SENP7 block; inhibition, % at 12.5 µM; AID 488915, 2010
SENP7 confirm: SENP7 protease inhibitors, retest, confirmation, biochemical, luminescence, single concentration | shares compounds with SENP7 block | recombinant SENP7, Z-RLRGG-aminoluciferin luminescence, 40 min | inhibition, % at 12.5 µM | 6,200 tested, 69% active
Casp3 select: caspase-3 protease inhibitors, confirmation, selectivity assay for SENP inhibitor project, biochemical, single concentration | 6,200 tested, 60% active | shares compounds with SENP7 block | AID 488918, 2010 | purified caspase-3, Z-DEVD-aminoluciferin luminescence, 60 min | inhibition, % at 12.5 µM;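 active means mean inhibition above about 50%, limit read from the data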
Target sequence (P42574 28-227 limits assumed): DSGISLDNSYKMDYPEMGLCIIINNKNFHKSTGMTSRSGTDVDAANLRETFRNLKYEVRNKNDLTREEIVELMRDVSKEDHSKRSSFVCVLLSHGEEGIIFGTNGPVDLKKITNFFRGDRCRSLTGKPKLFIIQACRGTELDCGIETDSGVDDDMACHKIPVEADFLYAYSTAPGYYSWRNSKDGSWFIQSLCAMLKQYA
Luc interf: luminescence interference (SENP counter-screen); AID 488919; shares compounds with SENP7 block; inhibition, % at 12.5 µM; 6,200 tested, 39% active; Pre-incubated SENP8/Z-RLRGG-aminoluciferin, luciferase luminescence interference;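 active means mean inhibition above about 50% when retested at one dose, limit read from the data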
Each line names hits and unclear results; the compound was inactive in the other large screens (follow-up assays come after a bar, where shown).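 How the source made its calls, unless noted: active means mean inhibition above about 50% in the one-dose retest (limit read from the data); inactive means the rest.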

Cc1ccc(C(=O)NNC(=O)C2CCN(Cc3ccccc3)CC2)cc1	none
COc1ccc(C(=O)NC2CC2)cc1OC1CCN(Cc2ccc(F)cc2)CC1	none
O=C(Oc1ccc(Cl)c2cccnc12)c1cccc([N+](=O)[O-])c1	none
CCCCNC(=S)N1CCn2cccc2C1c1ccc(F)cc1 (stereo unspecified)	none
Nc1ccccc1C(=O)N1CCc2ccccc21	SENP6 block 55.1 | SENP8 conf inactive | SENP6 confirm inactive | SENP7 confirm inactive | Casp3 select inactive | Luc interf 55.0
COc1cc(NC(=O)c2csc3c2CCCC3)ncn1	SENP6 block 61 | SENP8 conf inactive | SENP6 confirm inactive | SENP7 confirm inactive | Casp3 select inactive | Luc interf inactive
COc1ccccc1Nc1nc(-c2sc(NC(=O)c3ccccc3)nc2C)cs1	none
O=c1[nH]c(N/N=C\c2ccc3c(c2)OCO3)nc2ccccc12	SENP6 block 56 | SENP8 conf inactive | SENP6 confirm inactive | SENP7 confirm inactive | Casp3 select 60 | Luc interf inactive
CC1CCC2(CC1)NC(=O)N(CC(=O)Nc1ccc(N3CCCCC3)cc1)C2=O (stereo unspecified)	none (no result: SENP7 block, SENP8 block-2, SENP6 block)
COc1ccc([C@H]2CC(=O)C[C@@H](CCn3cccn3)O2)cc1	none (no result: SENP7 block, SENP8 block-2, SENP6 block)
CN(C)CCCN(C(=O)c1cc2cc([N+](=O)[O-])ccc2s1)c1nc2cc3c(cc2s1)OCCO3	none
Cc1cccc(/C(N)=N/OC(=O)c2cccs2)c1	SENP7 block 97, SENP8 block-2 91, SENP6 block 88 | SENP8 conf 95 | SENP6 confirm 96 | SENP7 confirm 101 | Casp3 select 97 | Luc interf 96
CC(C)NC(=O)C1(C)CSCC(=O)N1CCCn1ccnc1 (stereo unspecified)	none (no result: SENP7 block, SENP8 block-2, SENP6 block)
Cc1nn2cc(-c3cccc(Cl)c3)cnc2c1Br	SENP7 block 81 | SENP8 conf inactive | SENP6 confirm inactive | SENP7 confirm inactive | Casp3 select inactive | Luc interf inactive
CCOc1ccc2nc(-c3ccccc3)[nH]c2c1	SENP7 block 88.7, SENP8 block-2 69.5, SENP6 block 87.8 | SENP8 conf 84.7 | SENP6 confirm 82.4 | SENP7 confirm 94.2 | Casp3 select 85.4 | Luc interf 83.6
NC(=O)C1CCN(C2=C(NS(=O)(=O)c3ccccc3)C(=O)c3ccccc3C2=O)CC1	none
CC1CCCCN1S(=O)(=O)c1ccc(C(=O)Nc2sccc2C(N)=O)cc1 (stereo unspecified)	SENP7 block 79, SENP8 block-2 86, SENP6 block 83 | SENP8 conf 87 | SENP6 confirm 88 | SENP7 confirm 97 | Casp3 select 74 | Luc interf inactive
CC(C)[C@@H](CO)NC(=O)c1ccc2c3n(nc2c1)-c1ccccc1CO3	SENP8 block-2 82, SENP6 block 84 | SENP8 conf 91 | SENP6 confirm 91 | SENP7 confirm 98 | Casp3 select 95 | Luc interf 62
Cc1onc(-c2ccccc2)c1C(=O)N1CCCC(C)(C(=O)NS(=O)(=O)C2CC2)C1 (stereo unspecified)	none (no result: SENP7 block, SENP8 block-2, SENP6 block)
CN1CCN(C(=O)C[C@H]2CC[C@H]3[C@@H](COC[C@@H](O)CN3C(=O)C3CCCC3)O2)CC1	none (no result: SENP7 block, SENP8 block-2, SENP6 block)
COc1cccc(NC(=O)c2nnn(CCc3ccccc3)c2N)c1	SENP7 block 76.4, SENP8 block-2 64.1, SENP6 block 71.7 | SENP8 conf 75.5 | SENP6 confirm 75.1 | SENP7 confirm 93.3 | Casp3 select 75.0 | Luc interf 61.7
Cc1ccccc1NC(=O)c1cc2ccccc2o1	SENP7 block 71.0, SENP8 block-2 67.4, SENP6 block 84.9 | SENP8 conf 70.8 | SENP6 confirm 70.5 | SENP7 confirm 91.6 | Casp3 select 85.1 | Luc interf 78.6
CC1(C(=O)NS(=O)(=O)c2cccc(F)c2)CCN1C(=O)CCC1CCCC1 (stereo unspecified)	none (no result: SENP7 block, SENP8 block-2, SENP6 block)
Cc1ccc(NC(=S)Nc2cccc3cnccc23)c(C)c1	SENP7 block 77, SENP8 block-2 87, SENP6 block 95 | SENP8 conf inactive | SENP6 confirm inactive | SENP7 confirm inactive | Casp3 select inactive | Luc interf inactive
CC(=O)Nc1cc2nn(-c3ccccc3)nc2cc1C	SENP7 block 77, SENP8 block-2 72, SENP6 block 78 | SENP8 conf inactive | SENP6 confirm inactive | SENP7 confirm 87 | Casp3 select 79 | Luc interf inactive
Oc1ccccc1C1=Nc2nc3ccccc3n2C(c2ccccc2)C1 (stereo unspecified)	SENP7 block 71, SENP8 block-2 59, SENP6 block 79 | SENP8 conf inactive | SENP6 confirm inactive | SENP7 confirm inactive | Casp3 select inactive | Luc interf inactive
Fc1ccccc1CNc1ncnc2sccc12	SENP6 block 87 | SENP8 conf inactive | SENP6 confirm inactive | SENP7 confirm inactive | Casp3 select inactive | Luc interf inactive
C#CCNC(=O)c1ccc2sc([C@@H]3O[C@H](CO)[C@H](O)[C@H](O)[C@H]3O)nc2c1	none (no result: SENP7 block, SENP8 block-2, SENP6 block)
COc1ccc(NC(=O)c2cccc(OC(F)F)c2)cc1Cl	SENP7 block 80, SENP8 block-2 64, SENP6 block 76 | SENP8 conf inactive | SENP6 confirm 76 | SENP7 confirm 94 | Casp3 select 60 | Luc interf 68
Cc1c(Cl)cccc1N=C(N)N=C(N)N	none
Cc1ccc(C(=O)Nc2ccc3c(c2)OCCO3)o1	SENP6 block 54 | SENP8 conf 52 | SENP6 confirm inactive | SENP7 confirm 80 | Casp3 select 82 | Luc interf 62
